Experimental data as given in ChEMBL document CHEMBL4513216, “Probing the Open Global Health Chemical Diversity Library for Multistage-Active Starting Points for Next-Generation Antimalarials” (ACS Infect Dis, 2020).

Experiment: Toxicity liver stage against HepG2, at 10uM
Type: cell-based
Set-up: test concentration 10 uM, cell line HepG2-A16-CD81EGFP
Conditions: human, HepG2-A16-CD81EGFP cells; read-out: INHIBITION
Method in brief: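 Uninfected HepG2-A16-CD81EGFP cells, 3 × 10^3 per well, 1536-well, plated on prespotted compound at 10 μM final, parasite-free screening media added to match infected plates; puromycin 10 μM positive, DMSO 0.5% negative; run in parallel with 48 h PbLuc assay at 37 °C, 5% CO2; viability by CellTiter-Glo luminescence, normalized to controls.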

Structure (SMILES)	cytotoxicity at 10 µM [%]
CC(C)(C)CN1CC(O)CN(C(=O)c2cccc(C(F)(F)F)c2)CC1=O (stereo not given)	5.99
COc1ccc(-c2csc3c2c(N)nc(=O)n3CCCN(C)C)cc1	-54
O=C(CN1C(=O)CCC1=O)N1CCOCC1	2.48
COc1ncc(C(=O)NCc2ccc(Br)cc2)cn1	48.6
COC(=O)c1ccc(S(=O)(=O)NC2CNC(=O)C2)cc1 (stereo not given)	-7.27
O=C(Nc1cnccn1)[C@H]1C[C@H]2OCC[C@H]2N(c2ncc(F)cn2)C1	16.4
CC(C)N1CCC(c2ccnc3c(C(=O)N4CCCC4)ncn23)CC1	-5.49
O=C(c1cnccn1)N1CCn2cnc(COCC3CC3)c2C1	7.14
CC(C)CCNc1c(C#N)c2c(c3nncn13)CN(C)CC2	9.26
O=C1CC(c2cccs2)Cc2[nH]c(=O)c(C(=O)NC3CCCC3)cc21 (stereo not given)	80.5
Cc1oc(-c2nc(C#N)c(NC(C)C)o2)cc1S(=O)(=O)N1CCCCC1	4.28
C=C/C=c1\c(=C/C)oc2c(NCc3ccccc3)ncnc12	21.3
Cc1cccc2c1cnn2CCCNC(=O)CCCC(=O)O	-11.1
Cc1cc(C)n(-c2nc(C(=O)NCCN3CCC(C)CC3)cs2)n1	10.2
Cc1nc(O)c2c(n1)CCN(Cc1cc(C)sc1C)CC2	-9
Cc1cc(C(F)(F)F)c2c(C3CCN(S(=O)(=O)N(C)C)CC3)noc2n1	3.63
Cn1nc(C2CCNCC2)c2c(C(=O)NC3CC3)cc(C3CC3)nc21	16.2
CCCc1nn(Cc2csc(CC)n2)c(=O)o1	-43.1
COCc1nc(-c2ccc(S(=O)(=O)N3CCCC3)cc2)cs1	-49.8
COCCN1CCC(CNc2nc3ccccc3o2)CC1	-53.6
COC(=O)NCC(=O)N1CCCC1c1nc(-c2ccccc2F)c[nH]1 (stereo not given)	8.01
Cc1ccc(C(C)NC(=O)N2CCCN(CC(F)F)CC2)s1 (stereo not given)	3.44

Structure (SMILES)	cytotoxicity at 10 µM [%]
CC1CN(c2ncnc3sccc23)CCN1c1nccs1 (stereo not given)	32.1
CSCC(=O)N1CCN(CC(O)C(C)(C)C)CC1 (stereo not given)	-5.66
COc1cc2c(cc1CNCc1cccnc1OC)OC(C)C2 (stereo not given)	3.67
NC(=O)C(NCc1cccs1)c1ccccc1 (stereo not given)	-41.5
Cc1occc1C(=O)NCC(=O)N(C)CCCOc1ccccc1	-50.2
CC(CNC(=O)CCCc1ccccn1)c1ccsc1 (stereo not given)	7.42
CCS(=O)(=O)N1Cc2ccccc2CC1C(=O)OCc1cc(C)no1 (stereo not given)	-13
CCN(CCCNC(=O)c1ccc(C)[nH]c1=O)S(C)(=O)=O	-8.01
Cc1ccc(C(CNCc2ncc[nH]2)N2CCOCC2)s1 (stereo not given)	12
Cc1nc2c(c(C)c1CC(=O)Nc1ccccc1F)c(=O)[nH]n2C	0.177
CC(C)c1ocnc1C(=O)NC1(c2cccc(F)c2)CCOCC1	6.81
Cc1ccc(C(=O)N2CCCC(n3cncn3)C2)o1 (stereo not given)	4.35
Cc1nnc2n1CC(CNc1cnc3ccccc3n1)CC2 (stereo not given)	-41.5
NC(=O)C1=NC2=NS(=O)(=O)c3ccccc3N2N1Cc1ccc(Cl)cc1	1.75
CC(=O)N(CCc1ccccc1)CC(=O)NC(C)(C)C#N	8.06
CC(CCN(C)C)NC(=O)N1CCSC(C)(C)C1 (stereo not given)	5.4
Cc1ccccc1CN(C)CC(O)COCc1ccccc1Cl (stereo not given)	8.49
COc1cc(F)c(NCc2nc3ccccc3n2C)cc1OC	26.5
CSCCC(NC(=O)c1ccc2ccccc2n1)C(=O)N(C)C (stereo not given)	-12
CC(C)(C)c1cnc(CN2CCC(NC(=O)NC3CCCCC3)CC2)o1	-3.73
Cc1nc(-c2ccccc2)sc1CSCCC(N)=O	-7.97
O=C(COCc1ccccc1Cl)N1CCN(c2ccc(Br)cn2)CC1	46.6

Structure (SMILES)	cytotoxicity at 10 µM [%]
O=C(NC1CC1)N1C[C@H]2CN(Cc3cccc(F)c3)C(=O)[C@H]2C1	-70.5
CS(=O)(=O)N[C@H]1CN(C(=O)c2cscn2)[C@@H]2CCCO[C@H]12	-84.6
CC(=O)N1CCC2(CCCN(Cc3ccc(Cl)c(C(F)(F)F)c3)C2)C1 (stereo not given)	3.22
O=C1CC2(CCN(Cc3ccoc3)C2)CN1c1ccc2c(c1)OCO2 (stereo not given)	-6.72
COCC(=O)Nc1ccccc1Sc1c(C)n[nH]c1C	-10.2
CC(CN1CCCCCC1)NCc1cc(-c2ccco2)on1 (stereo not given)	1.56
CC1CN(CC(=O)NCCc2ccncc2)Cc2ccccc2O1 (stereo not given)	-0.369
CCC(=O)N1CCN(C(=O)Nc2ccc(Cl)cc2)[C@H]2CS(=O)(=O)C[C@H]21	-43.9
COc1cccc(-c2nc3c([nH]2)CCNC3)c1F	-44.7
O=C1N(Cc2ccc(F)c(F)c2)CCCC1(O)CNCc1cccnc1 (stereo not given)	0.598
COc1ccc(C(=O)C2CCCN(c3cc(N)ncn3)C2)c(C)c1 (stereo not given)	5.31
CCCc1nc(N2CCC(CCO)CC2)c2cnn(C)c2n1	2.28
COc1cccc(CN2CCCCC2CN2CCOCC2)c1F (stereo not given)	2.64
Cc1ccccc1OC1CCN(C(=O)c2c[nH]c(=O)[nH]c2=O)CC1	5.25
CNc1ncc(CN(C)Cc2cc(O)c3cccc(Cl)c3n2)cn1	7.05
COCC(=O)N1C[C@H]2CNC[C@@]2(C(=O)NCc2cc(C)n[nH]2)C1	8.29
COc1ccc2c(C)c(C(=O)NC3CCCOC3)oc2c1 (stereo not given)	-7.28
COc1nccnc1-c1cc(NC2CCCC2)nc2[nH]ccc12	1.97
COc1ccc(C(=O)NC2CC2)c(OC2CCN(CCCSC)CC2)c1	-1.76
CCc1nn(C)c(Cl)c1CN1C[C@@H](NC(=O)N(C)C)[C@H](C(C)C)C1	11.4
Cc1cccc2c(CCNC(=O)[C@H](N)c3ccccc3)c[nH]c12	-3.55
CC(C)C1CN(C(=O)c2cn3cc(Cl)cnc3n2)CCCN1CC1CC1 (stereo not given)	3.46

Structure (SMILES)	cytotoxicity at 10 µM [%]
Cn1cc(-c2c(C#N)c(N)nc3c2CCc2[nH]ccc2-3)cn1	-4.37
N#CC1(c2ccccc2)CCN(C(=O)C2CCCN(CC(N)=O)C2)CC1 (stereo not given)	-7.47
Cn1ccnc1-c1ccc(NC[C@H]2CCc3ccccc3O2)nn1	-5.71
COc1cccc2c(=O)n(C3CCCNC3)cnc12 (stereo not given)	-42.4
NC(=O)CN1CCC(C(=O)NCCn2cc(Cl)cn2)CC1	-45.6
Fc1cccnc1Oc1cc(F)c(CN2CCCC2)c(Cl)c1	3.3
O=C(Nc1ccc2c(c1)OCO2)N1CCN(CCc2ccccc2)CC1	-9.28
CN(C)[C@H]1CCCCN(C(=O)c2cccc(-c3cccc(F)c3)c2)C1	-6.3
Cc1cnn(CCNc2ncnc3c2CCN(CC2CCOC2)CC3)c1 (stereo not given)	-4.24
Cc1cc(N(C)Cc2ncc[nH]2)nc(-c2ccccc2)n1	1.68
Cc1ccc(CN2CCN(C(=O)c3ccc(CO)cc3)C(C)C2=O)cc1 (stereo not given)	6.42
Cc1nc(C2CCN(C[C@H](C)CO)CC2)cc(N2CCOCC2)n1	-9.3
Cc1ncc(CNC2CC(=O)N(CCc3cccc(Cl)c3)C2)n1C (stereo not given)	-133
O=c1[nH]c(NC2CCCC2)nc2nccc(-c3ccsc3)c12	-12.1
Cc1c[nH]c(CN(C)c2nc(C3CCCC3)nc3c2cnn3C)n1	-7.56
CCS(=O)(=O)N(C)c1ccc(C(=O)N2CCCC(C)C2)cc1 (stereo not given)	-15.4
Cc1cc(C(F)(F)F)nn1CCCNC(=O)C1CCCO1 (stereo not given)	-6.5
Cc1cc2n(n1)CC(CNCc1ccc(OCC3CC3)nc1)CN2 (stereo not given)	-8.42
CCc1ccccc1OCC(=O)N1CCOCC1c1ncon1 (stereo not given)	-8.93
CCOc1cc(C)nc(N2CCN(C(=O)C(C)NC(C)=O)CC2)n1 (stereo not given)	-4.41
COc1cc(C)nc(N2CCN(C(=O)CN(C)C(C)C)CC2)n1	-14.6
CN(C(=O)Cc1ccccc1Cl)C1CCN(c2ccccn2)CC1	-7.48

Structure (SMILES)	cytotoxicity at 10 µM [%]
Cc1nc(NC(=O)CN2CCOC(Cn3cccn3)C2)sc1C (stereo not given)	-8.27
CC(C)(C)c1nc(CN2CCCC2Cn2cccn2)no1 (stereo not given)	0.222
CCn1cnnc1CNC(=O)N1CCN(c2nc(C)c(C)s2)CC1	-9.62
COc1ccc(-c2nc(CN3CCN(CCO)CC3)co2)cc1	-0.0868
Cc1nc(CN(C)C2CCN(Cc3nc4ccccc4s3)C2)no1 (stereo not given)	-4.27
CC(C)c1nc(C2CCCN2C(=O)c2nccnc2N)no1 (stereo not given)	-1.96
Cc1noc(C2CCN(C(=O)c3ccc(NC4CC4)nc3)CC2)n1	-7.1
CC(O)CN1CCN(C(=O)c2ccc3c(c2)COC3)CC1 (stereo not given)	-6.44
Cn1cc(CCNC(=O)NCc2nnc3n2CCC3)cn1	-6.08
CN(C(=O)c1cccc2[nH]ncc12)C1CCN(c2ccccn2)CC1	7.31
O=C(NCC(F)F)c1cnc(C2CCCN2)cn1 (stereo not given)	0.13
CCCC(=O)N(CCCN1CCOCC1)c1nc2c(C)c(C)ccc2s1	-12.6
c1cnc(N2CC[C@@H](N3CCOCC3)[C@@H]2Cc2ccncc2)nc1	2.9
Cc1cnc(N2CCC3(CCCN3C(=O)c3ccco3)CC2)nc1	6.71
c1cnc(N2CCC3(COCc4cnc(-c5cccnc5)nc43)C2)nc1 (stereo not given)	2.57
Cc1ccc2c(c1)CN(C(=O)C1CCCCC1)C(CN(C)C)CO2 (stereo not given)	1.85
CCc1c(C)[nH]c(C(C)(C)N)nc1=O	-11
CCN1CCC2(CC1)CN(C(=O)c1cccnc1)c1ccc(Cl)cc12	-111
CC(C)C(=O)NC1CC2(CCN(CC(=O)N(C)C)CC2)c2ccccc21 (stereo not given)	-103
Cc1noc(C)c1CN1CCC2(CCN(Cc3cccc(F)c3)CC2)C1	-122
COc1ncccc1CNC1CCc2c(ccc(=O)n2C)C1 (stereo not given)	-103
Cc1ncoc1C(=O)N1C[C@H]2CCC[C@@]2(COCc2cccnc2)C1	4.53
